Activity calls are given as the source filed them. The rule behind the calls is not given here. Some results are limits rather than exact numbers.

The species entered for one assay is Bos taurus. The assay is described as follows: Competitive binding affinity to bovine brain tubulin after 1 hr by mass spectrometry binding assay in presence of colchicine. The class given is tissue-based.
Settings: not given
On to `COc1cc(C(=O)c2nc(-c3ccccc3)cn2-c2ccccn2)cc(OC)c1OC`, for which the result was Active.

On to `COc1cc(C(=O)c2nc(-c3ccccc3)c[nH]2)cc(OC)c1OC`, for which the outcome was Active.

In the case of `CC[C@]1(O)C[C@@H]2CN(CCc3c([nH]c4ccccc34)[C@@](C(=O)OC)(c3cc4c(cc3OC)N(C)[C@H]3[C@@](O)(C(=O)OC)[C@H](OC(C)=O)[C@]5(CC)C=CCN6CC[C@]43[C@@H]65)C2)C1`, the outcome was inactive.

In the next assay the test system is LNCaP. Description: Cytotoxicity against human LNCAP cells assessed as growth inhibition after 96 hrs by SRB assay. Format: functional, cell-based.
Settings: not given
In a few lines:
(§1)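 Plated at 1000–5000 cells/well depending on growth rate and treated with graded compound concentrations for 96 h, three to five replicates. Cell number was measured by SRB: 10% TCA fixation, 0.4% SRB staining, absorbance at 540 nm. IC50 relative to untreated control came from a nonlinear regression fit.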
On the technique in general: In SRB staining, fixed cells bind dye roughly in proportion to their protein.
On to `COc1cc(C(=O)c2nc(-c3ccccc3)cn2-c2ccccn2)cc(OC)c1OC`, for which the IC50 is 20 nM.

For the compound `CCn1cc(-c2ccccc2)nc1C(=O)c1cc(OC)c(OC)c(OC)c1`, the IC50 is 29 nM.

As for `COc1cc(C(=O)c2nc(-c3ccc(C(F)(F)F)cc3)c[nH]2)cc(OC)c1OC`, the IC50 turned out to be 47 nM.

In the case of `COc1cc(C(=O)c2nc(-c3ccc(Br)cc3)c[nH]2)cc(OC)c1OC`, the 50% inhibitory concentration (IC50) is 15 nM.

As for `O=C(c1ccc(C(F)(F)F)cc1)c1nc(-c2ccc(C(F)(F)F)cc2)c[nH]1`, the IC50 was greater than 50000 nM.

As to `COc1cc(C(=O)c2nc(-c3ccccc3)c[nH]2)cc(OC)c1OC`, the IC50 came to 6 nM.

Another assay concerns PC-3. Description: Cytotoxicity against human PC3 cells assessed as growth inhibition after 96 hrs by SRB assay. As to conditions: PC-3, 96 h. Format: functional, cell-based. In outline:
as §1
As for `CCn1cc(-c2ccccc2)nc1C(=O)c1cc(OC)c(OC)c(OC)c1`, the IC50 is 25 nM.

Take `COc1cc(C(=O)c2nc(-c3ccc(C(F)(F)F)cc3)c[nH]2)cc(OC)c1OC`: the IC50 is 93 nM.

For `COc1cc(C(=O)c2nc(-c3ccc(Br)cc3)c[nH]2)cc(OC)c1OC`, the IC50 is 33 nM.

`O=C(c1ccc(C(F)(F)F)cc1)c1nc(-c2ccc(C(F)(F)F)cc2)c[nH]1`: the IC50 was greater than 50000 nM.

On to `COc1cc(C(=O)c2nc(-c3ccccc3)c[nH]2)cc(OC)c1OC`, for which the IC50 is 14 nM.

A further assay concerns PPC-1. Description: Cytotoxicity against human PPC1 cells assessed as growth inhibition after 96 hrs by SRB assay. The class given is functional, cell-based. As to conditions: PPC-1, 96 h. In a few lines: as §1
As for `COc1cc(C(=O)c2nc(-c3ccccc3)cn2-c2ccccn2)cc(OC)c1OC`, the concentration for half-maximal inhibition (IC50) turned out to be 8 nM.

`COc1cc(C(=O)c2nc(-c3ccc(C(F)(F)F)cc3)c[nH]2)cc(OC)c1OC`: the IC50 was 74 nM.

On to `O=C(c1ccc(C(F)(F)F)cc1)c1nc(-c2ccc(C(F)(F)F)cc2)c[nH]1`, for which the IC50 is greater than 50000 nM.

Regarding `COc1cc(C(=O)c2nc(-c3ccccc3)c[nH]2)cc(OC)c1OC`, the IC50 was found to be 13 nM.

A further assay concerns DU-145. Description: Cytotoxicity against human DU145 cells assessed as growth inhibition after 96 hrs by SRB assay. As to conditions: Homo sapiens, DU-145, 96 h. The class given is functional, cell-based.
Take `COc1cc(C(=O)c2nc(-c3ccccc3)cn2-c2ccccn2)cc(OC)c1OC`: the IC50 was 37 nM.

Regarding `CCn1cc(-c2ccccc2)nc1C(=O)c1cc(OC)c(OC)c(OC)c1`, the IC50 came to 66 nM.

As for `COc1cc(C(=O)c2nc(-c3ccc(C(F)(F)F)cc3)c[nH]2)cc(OC)c1OC`, the IC50 turned out to be 210 nM.

As to `COc1cc(C(=O)c2nc(-c3ccc(Br)cc3)c[nH]2)cc(OC)c1OC`, the IC50 was 66 nM.

As for `O=C(c1ccc(C(F)(F)F)cc1)c1nc(-c2ccc(C(F)(F)F)cc2)c[nH]1`, the IC50 was greater than 50000 nM.

With `COc1cc(C(=O)c2nc(-c3ccccc3)c[nH]2)cc(OC)c1OC`, the IC50 turned out to be 22 nM.

The subject of the next assay is A-375. The assay is described as follows: Cytotoxicity against human A375 cells assessed as growth inhibition after 48 hrs by SRB assay. Format: functional, cell-based. The following applies: A-375, 48 h. In outline:
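Melanoma cells from ATCC, grown in DMEM with 10% FBS at 37°C under 5% CO2. Seeded at 1000–5000 cells/well according to growth rate and exposed to a range of compound concentrations for 48 h, in three to five replicates. Cells were fixed with 10% TCA, stained with 0.4% SRB and read at 540 nm.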
In the case of `COc1cc(C(=O)c2nc(-c3ccccc3)cn2-c2ccccn2)cc(OC)c1OC`, the IC50 turned out to be 14 nM.

Consider `CCn1cc(-c2ccccc2)nc1C(=O)c1cc(OC)c(OC)c(OC)c1`, for which the concentration for half-maximal inhibition (IC50) came to 28 nM.

`COc1cc(C(=O)c2nc(-c3ccc(C(F)(F)F)cc3)c[nH]2)cc(OC)c1OC`: the IC50 stood at 123 nM.

For the compound `COc1cc(C(=O)c2nc(-c3ccc(Br)cc3)c[nH]2)cc(OC)c1OC`, the IC50 is 29 nM.

`O=C(c1ccc(C(F)(F)F)cc1)c1nc(-c2ccc(C(F)(F)F)cc2)c[nH]1`: the IC50 is greater than 50000 nM.

`COc1cc(C(=O)c2nc(-c3ccccc3)c[nH]2)cc(OC)c1OC`: the IC50 is 9 nM.

For the next assay, the system named is MDA-MB-435. Description: Cytotoxicity against human MDA-MB-435 cells assessed as growth inhibition after 48 hrs by SRB assay. As to conditions: MDA-MB-435, 48 h. The class given is functional, cell-based.
As to `COc1cc(C(=O)c2nc(-c3ccccc3)cn2-c2ccccn2)cc(OC)c1OC`, the IC50 was determined as 11 nM.

In the case of `CCn1cc(-c2ccccc2)nc1C(=O)c1cc(OC)c(OC)c(OC)c1`, the IC50 was determined as 26 nM.

For `COc1cc(C(=O)c2nc(-c3ccc(C(F)(F)F)cc3)c[nH]2)cc(OC)c1OC`, the IC50 came out at 120 nM.

On to `COc1cc(C(=O)c2nc(-c3ccc(Br)cc3)c[nH]2)cc(OC)c1OC`, for which the IC50 worked out at 58 nM.

With `O=C(c1ccc(C(F)(F)F)cc1)c1nc(-c2ccc(C(F)(F)F)cc2)c[nH]1`, the IC50 is greater than 50000 nM.

Turning to `COc1cc(C(=O)c2nc(-c3ccccc3)c[nH]2)cc(OC)c1OC`, the IC50 was determined as 24 nM.

Tested on in another assay: not listed separately
The assay is described as follows: Cytotoxicity against human MDA-MB-435/LCC6MDR1 cells assessed as growth inhibition after 48 hrs by SRB assay. Format: functional, cell-based, MDA-MB-435/LCC6 MDR1. As to conditions: Homo sapiens, MDA-MB-435/LCC6 MDR1, 48 h.
Regarding `COc1cc(C(=O)c2nc(-c3ccccc3)cn2-c2ccccn2)cc(OC)c1OC`, the IC50 stood at 15 nM.

Regarding `CCn1cc(-c2ccccc2)nc1C(=O)c1cc(OC)c(OC)c(OC)c1`, the IC50 was 33 nM.

As for `COc1cc(C(=O)c2nc(-c3ccc(C(F)(F)F)cc3)c[nH]2)cc(OC)c1OC`, the IC50 came to 175 nM.

With `COc1cc(C(=O)c2nc(-c3ccc(Br)cc3)c[nH]2)cc(OC)c1OC`, the IC50 was determined as 43 nM.

Consider `O=C(c1ccc(C(F)(F)F)cc1)c1nc(-c2ccc(C(F)(F)F)cc2)c[nH]1`, for which the IC50 stood at 26500 nM.

For the compound `COc1cc(C(=O)c2nc(-c3ccccc3)c[nH]2)cc(OC)c1OC`, the IC50 stood at 11 nM.

Tested on in another assay: not listed separately
The assay is described as follows: Cytotoxicity against human WM164 cells assessed as growth inhibition after 48 hrs by SRB assay. Format: functional, cell-based. The following applies: WM164, 48 h. In a few lines: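 Melanoma cells from ATCC, grown in DMEM with 10% FBS at 37°C under 5% CO2. Seeded at 1000–5000 cells/well according to growth rate and exposed to a range of compound concentrations for 48 h, in three to five replicates. Cells were fixed with 10% TCA, stained with 0.4% SRB and read at 540 nm. IC50 (50% growth inhibition versus untreated control) was taken from nonlinear regression of % survival against concentration.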
`COc1cc(C(=O)c2nc(-c3ccccc3)cn2-c2ccccn2)cc(OC)c1OC`: the IC50 is 6 nM.

In the case of `CCn1cc(-c2ccccc2)nc1C(=O)c1cc(OC)c(OC)c(OC)c1`, the IC50 came out at 16 nM.

With `COc1cc(C(=O)c2nc(-c3ccc(C(F)(F)F)cc3)c[nH]2)cc(OC)c1OC`, the IC50 was found to be 143 nM.

Take `COc1cc(C(=O)c2nc(-c3ccc(Br)cc3)c[nH]2)cc(OC)c1OC`: the IC50 came out at 31 nM.

Take `O=C(c1ccc(C(F)(F)F)cc1)c1nc(-c2ccc(C(F)(F)F)cc2)c[nH]1`: the IC50 was greater than 50000 nM.

`COc1cc(C(=O)c2nc(-c3ccccc3)c[nH]2)cc(OC)c1OC`: the IC50 is 14 nM.

The subject of the next assay is PC-3. Description: Cell cycle arrest in human PC3 cells assessed as accumulation at G2/M phase after 24 hrs by propidium iodide staining based FACS analysis (reference value: 18%). The class given is functional.
Settings: not given
A general note: Flow cytometry measures light scatter and fluorescence of single cells or particles in a stream.
For the compound `CCn1cc(-c2ccccc2)nc1C(=O)c1cc(OC)c(OC)c(OC)c1`, the Activity entry is “Dose-dependent effect”.

Consider `COc1cc(C(=O)c2nc(-c3ccc(Br)cc3)c[nH]2)cc(OC)c1OC`, for which the Activity entry was “Dose-dependent effect”.

With `COc1cc(C(=O)c2nc(-c3ccccc3)c[nH]2)cc(OC)c1OC`, the Activity entry was “Dose-dependent effect”.

The assay is the same for the next values; noted with them: record 2.
In the case of `CCn1cc(-c2ccccc2)nc1C(=O)c1cc(OC)c(OC)c(OC)c1`, the Activity entry is listed as “<=70%”.

For `COc1cc(C(=O)c2nc(-c3ccc(Br)cc3)c[nH]2)cc(OC)c1OC`, the Activity entry is given as “<=70%”.

For `COc1cc(C(=O)c2nc(-c3ccccc3)c[nH]2)cc(OC)c1OC`, the Activity result is reported as “<=70%”.

Tested on in the next assay: not listed separately
Description: Resistance index, ratio of IC50 for human MDA-MB-435/LCC6 MDR1 cells to IC50 for human MDA-MB-435 cells. The class given is functional.
Settings: not given
Consider `COc1cc(C(=O)c2nc(-c3ccc(C(F)(F)F)cc3)c[nH]2)cc(OC)c1OC`, for which the “Ratio IC50” value stood at 0.8.

`COc1cc(C(=O)c2nc(-c3ccccc3)c[nH]2)cc(OC)c1OC`: the “Ratio IC50” value is given as 0.5.

The next assay deals with Tubulin (Sus scrofa) (UniProt P02554+P02550). The assay is described as follows: Inhibition of pig brain tubulin polymerization measured every 1 min for 40 mins by microplate reader analysis.
Tubulin (Sus scrofa), sequence (P02550 whole entry, looked up): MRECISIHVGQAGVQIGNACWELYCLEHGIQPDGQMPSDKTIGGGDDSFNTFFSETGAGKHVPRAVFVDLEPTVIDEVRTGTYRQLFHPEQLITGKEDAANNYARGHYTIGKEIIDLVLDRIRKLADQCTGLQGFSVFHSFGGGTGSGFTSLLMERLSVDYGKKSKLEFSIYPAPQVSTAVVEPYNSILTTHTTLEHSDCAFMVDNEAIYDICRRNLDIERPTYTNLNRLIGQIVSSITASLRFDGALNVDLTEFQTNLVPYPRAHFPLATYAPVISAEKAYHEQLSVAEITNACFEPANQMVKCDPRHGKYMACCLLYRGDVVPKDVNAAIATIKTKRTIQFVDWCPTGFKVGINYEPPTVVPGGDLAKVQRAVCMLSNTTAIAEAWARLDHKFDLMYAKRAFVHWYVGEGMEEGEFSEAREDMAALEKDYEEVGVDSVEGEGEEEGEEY
Tubulin (Sus scrofa), sequence (P02554 whole entry, looked up): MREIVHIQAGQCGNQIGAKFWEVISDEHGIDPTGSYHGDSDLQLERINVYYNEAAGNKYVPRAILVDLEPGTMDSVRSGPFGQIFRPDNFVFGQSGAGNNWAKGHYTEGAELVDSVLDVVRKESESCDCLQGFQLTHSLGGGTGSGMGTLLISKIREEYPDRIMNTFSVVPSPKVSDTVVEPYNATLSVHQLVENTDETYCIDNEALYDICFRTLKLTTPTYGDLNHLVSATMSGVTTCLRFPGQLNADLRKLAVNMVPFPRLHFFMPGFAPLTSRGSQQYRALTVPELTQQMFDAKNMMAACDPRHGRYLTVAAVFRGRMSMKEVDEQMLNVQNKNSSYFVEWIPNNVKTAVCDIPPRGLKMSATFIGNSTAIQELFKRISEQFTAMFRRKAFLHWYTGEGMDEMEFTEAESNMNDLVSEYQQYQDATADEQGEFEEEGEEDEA
Settings: not given
In outline: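 Polymerization was followed with a fluorescence-enhanced tubulin polymerization assay kit.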
With `COc1cc(C(=O)c2nc(-c3ccccc3)c[nH]2)cc(OC)c1OC`, the inhibition result is “Active”.

As for `CC[C@]1(O)C[C@@H]2CN(CCc3c([nH]c4ccccc34)[C@@](C(=O)OC)(c3cc4c(cc3OC)N(C)[C@H]3[C@@](O)(C(=O)OC)[C@H](OC(C)=O)[C@]5(CC)C=CCN6CC[C@]43[C@@H]65)C2)C1`, the inhibition entry was “Dose-dependent effect”.

By IC50 is commonly meant the concentration at which inhibition is half-maximal.

Values taken from ChEMBL document CHEMBL2321845, “Discovery of 4-Aryl-2-benzoyl-imidazoles as tubulin polymerization inhibitor with potent antiproliferative properties” (J Med Chem, 2013).
